# Experimental data of several laboratories.
# Target: Dual specificity protein kinase CLK3 (CLK3, Homo sapiens, UniProt P49761)
Compound,assay,setting,quantity,value
C[S+]([O-])c1ccc(-c2nc(-c3ccncc3)c(-c3ccc(F)cc3)[nH]2)cc1 (stereo not shown),cell-free assay,0.5 µM,remaining signal,99.1%
CC(=O)C1=C(C)N(c2cccc(C(F)(F)F)c2)C(=O)N[C@@H]1c1ccc(C#N)nc1,"cell-free assay, competition with immobilised ligand",1 µM,remaining binding,100%
CNC(=O)c1cc(Oc2ccc(NC(=O)Nc3ccc(Cl)c(C(F)(F)F)c3)cc2)ccn1,"enzyme activity, inhibitor",10 µM,inhibition,13%
Cn1c2c(c3ccc(Cl)c(Cl)c31)C(C#N)C1(CCOCC1)NC2=O (stereo not shown),"thermal stability, DSF",10 µM,ΔTm,0.1 °C
Cc1sc(C(=O)NC2COC2)cc1-n1cc(NC(=O)Nc2c(F)cccc2Cl)cn1,"enzyme activity, inhibitor",10 µM,remaining activity,99.6%
CO[C@@H](C)c1c(Nc2ccc([C@H](N(C)C(=O)C3CCS(=O)(=O)CC3)C(F)(F)F)cc2)cnc2cc(Cl)nn12,"cell-free assay, competition with immobilised ligand",1 µM,remaining binding,87%
Cn1c2c(c3ccc(Cl)c(Cl)c31)C(C#N)C1(CCNCC1)NC2=O (racemic),"thermal stability, DSF",10 µM,ΔTm,2.2 °C
COc1cc2c(Nc3ccc(Br)cc3F)ncnc2cc1OCC1CCN(C)CC1,cell-free assay,0.5 µM,remaining signal,100%
CCC1(CC)NC(=O)c2c(c3ccc(Cl)c(Cl)c3n2C)C1C#N (stereo not shown),"thermal stability, DSF",10 µM,ΔTm,0.3 °C
COc1cc(Nc2c(C#N)cnc3cc(OCCCN4CCN(C)CC4)c(OC)cc23)c(Cl)cc1Cl,cell-free assay,0.5 µM,remaining signal,94.9%
Cc1ccc(NC(=O)c2ccc(C)c(C(F)(F)F)c2)cc1C#Cc1nn(C2CCC(O)CC2)c2ncnc(N)c12 (stereo not shown),cell-free assay,10 µM,remaining signal,83%
COc1cc(Cl)c(C(=O)N[C@@H](CN[C@H]2CC[C@@H](N)CC2)Cc2ccc(C#N)cc2)cc1-c1ccc(CN[C@H](C)c2ccc(C)cc2)o1,"enzyme activity, inhibitor",1 µM,remaining activity,99%
O=C(NC[C@@H]1[C@H]2CN(C(=O)OCc3cc(C(F)(F)F)cc(C(F)(F)F)c3)C[C@@H]12)c1ccc2[nH]nnc2c1,"cell-free assay, competition with immobilised ligand",1 µM,remaining binding,78%
Cc1ccc(Nc2nccc(N(C)c3ccc4c(C)n(C)nc4c3)n2)cc1S(N)(=O)=O,"enzyme activity, inhibitor",10 µM,inhibition,32%
O=C(Nc1cnn(-c2csc(C(=O)NC3COC3)c2)c1)Nc1c(F)cccc1Cl,"enzyme activity, inhibitor",5 µM,remaining activity,93.5%
CN(C)C(=O)Cn1cc(-c2nc([C@@](C)(c3ccc(-c4cnc(N)nc4)cc3)C3CC3)no2)cn1,"cell-free assay, competition with immobilised ligand",1 µM,remaining binding,100%
Cc1ccc(C(=O)Nc2ccc(CN3CCN(C)CC3)c(C(F)(F)F)c2)cc1C#Cc1cnc2cccnn12,"enzyme activity, inhibitor",23.5 nM,remaining activity,77%
CCCOc1ccc(OC)c(F)c1C(=O)c1ccc(C(=O)N[C@@H]2CNC[C@H]2NC(=O)c2ccc3[nH]ncc3c2)cc1,"enzyme activity, inhibitor",10 µM,remaining activity,105%
Cc1cc(NC(=O)c2cccc3cc(-c4cccc5[nH]nc(N)c45)ccc23)ccc1F,"enzyme activity, inhibitor",0.1 µM,activity vs control,97%
CN1CC(Oc2cnc(C#N)cc2-c2ccn3nc(NC(=O)C4CC4)cc3c2)C1,"enzyme activity, inhibitor",1 µM,inhibition,-5%
CN(C)c1ncnc(-c2ccc3nc(Nc4cc(CN5CCN(C(=O)CC(F)(F)F)CC5)ccn4)[nH]c3c2)c1Cl,"cell-free assay, competition with immobilised ligand",1 µM,remaining binding,100%
Cn1c2c(Cl)c(Cl)ccc2c2cc[nH]c(=O)c21,"thermal stability, DSF",10 µM,ΔTm,1.5 °C
C[C@H](NC(=O)c1cnc2n1[C@](C)(Cc1ccc(C#N)cc1)C(=O)N2c1cc(Cl)c(F)c(Cl)c1)C(=O)NC1(c2ccccn2)CC1,"cell-free assay, competition with immobilised ligand",1 µM,remaining binding,96%
CCN1/C(=C/C(C)=O)Sc2ccc(OC)cc21,cell-free assay,0.5 µM,remaining signal,95%
CC(C)(C)c1nc(-c2cccc(NS(=O)(=O)c3c(F)cccc3F)c2F)c(-c2ccnc(N)n2)s1,"enzyme activity, inhibitor, radiometric",1 µM,remaining activity,74%
COc1cc2ncnc(Nc3ccc(Oc4ccccc4)cc3C)c2cc1OC,"enzyme activity, inhibitor",1 µM,inhibition,5%
CCN(CC)CCNC(=O)c1c(C)[nH]c(/C=C2\C(=O)Nc3ccc(F)cc32)c1C,"enzyme activity, inhibitor",0.3 µM,inhibition,-1%
COc1ccc2c(O[C@@H]3C[C@H]4C(=O)N[C@]5(C(=O)O)CC5/C=C\CCCCC[C@H](NC(=O)OC5CCCC5)C(=O)N4C3)cc(-c3csc(NC(=O)C(C)C)n3)nc2c1C (stereo partly shown),"cell-free assay, competition with immobilised ligand",1 µM,remaining binding,100%
Oc1cccc(-c2nc(N3CCOCC3)c3oc4ncccc4c3n2)c1,cell-free assay,0.5 µM,remaining signal,93.1%
Cn1c2c(c3ccc(Cl)c(Cl)c31)C(C#N)C1(CCCC1)NC2=O (stereo not shown),"thermal stability, DSF",10 µM,ΔTm,0.3 °C
CN1CCN(c2cnc3c(C4CCN(C(=O)c5ccc(OC(F)(F)F)cc5N)CC4)ncnc3c2)CC1,"cell-free assay, competition with immobilised ligand",1 µM,remaining binding,100%
